Only a selection was taken, and hits are over-represented in it overall.
NALP3 yeast inh = NALP3 inflammasome inhibitors in reconstituted yeast, primary screen, luminescence, uHTS. Yeast reconstituted NLRP3/ASC/caspase-1, beta-gal luminescence, 24 h. inhibition, % at 10 µM. actives 0.39% (n = 330,000). AID 2825, 2010;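 active = inhibition of 50% or more; inactive = inhibition below 50%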;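 also: plate controls were induced DMSO wells for no effect and uninduced yeast grown without galactose for full effect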
T cruzi repl = inhibitors of intracellular T. cruzi growth, primary screen, luminescence, NIH3T3 host cells | T. cruzi beta-gal in NIH3T3, 90 h | inhibition, % (no concentration beside the values) | actives 1.4% (n = 300,000) | AID 1885, 2009;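 active = mean inhibition across valid replicates above about 55%, limit read from the data; inconclusive = mean below that limit but half or more replicates reach it; inactive = mean below it, under half of replicates reach it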;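 also: signal also drops with host cell toxicity which is not excluded here; 0% = plate median of DMSO wells and 100% = zero luminescence signal; higher percent means less beta-gal luminescence so fewer parasites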
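System – NIH/3T3 host cells with β-galactosidase reporter T. cruzi · Doses – single 50 nL compound addition per well in DMSO · Reagent – 5000 T. cruzi trypomastigotes/well · Medium – Low-serum DMEM with 2% FBS · Timing – ≥90 h infection period, 3 h prior cell attachment · Evaluation – parasite load inhibition, % · Technique – GalScreen luminescence, 60 min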
Calb FLC = C. albicans growth inhibition with fluconazole, primary screen, CaCi-2 strain, Alamar Blue fluorescence; C. albicans CaCi-2 + fluconazole, 48 h; growth inhibition, % (concentration not given with the values); actives 0.57% (n = 300,000); AID 1979, 2009;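 active = growth inhibition above about 58% in most replicates, limit read from the data, passing the limit was not always enough; inconclusive = exactly half the replicates above a set limit; inactive = most replicates below a set limit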;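 also: all wells also contain fluconazole at 8 µg/ml as a sub-toxic cotreatment; 0% = median of DMSO wells and 100% = median of geldanamycin control wells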
NALP1 yeast inh = NALP1 inflammasome inhibitors in reconstituted yeast, colorimetric, S. cerevisiae, triplicate retest. S. cerevisiae NALP1/ASC/caspase-1 growth, X-gal OD620, 72 h. inhibition, % at 10 µM. actives 0.61% (n = 280,000). AID 2071, 2009; in the data active = inhibition mostly above about 24%, no sharp cut-off; inactive = mostly below about 32%
L major viab = Leishmania major promastigote growth inhibition, primary screen; Leishmania major promastigotes, resazurin fluorescence viability; inhibition, % at 10 µM; actives 9% (n = 200,000); in the data active = inhibition above about 50%;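 also: promastigotes grown with compound for 44 hours at 28 °C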
PolyA inh = polyadenylation inhibitors in yeast reporter cells, primary screen, luminescence, S. cerevisiae; actives 0.02% (n = 300,000); activity score, % at 12 µM; S. cerevisiae SKY197-pL101 polyadenylation reporter, beta-gal luminescence; efflux-impaired pdr1/pdr3 knockout yeast; score 100 = 6 SD above DMSO;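 active = lowest replicate activity score at least 50, where 100 means six control SD above control mean; inconclusive = lowest score under 50 but half or more replicates reach 50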;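 also: yeast exposed to compound for 9 h at 30 °C; higher score means more reporter readthrough which indicates perturbed polyadenylation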
* hit, by the source's call; ? = inconclusive; / = no result shown.

SMILES	NALP3 yeast inh	T cruzi repl	Calb FLC	NALP1 yeast inh	L major viab	PolyA inh
CCC(c1nnnn1C(C)(C)C)N(Cc1cccs1)Cc1cc2cc(C)c(C)cc2n2nnnc12 (stereo not given)	4	56*	-4	/	78*	10
O=C(OCC(=O)N1CCOCC1)c1ccc(Br)cc1	9	3	1	-15	/	-2
CCOC(=O)Cn1c(S(=O)(=O)Cc2cccc(F)c2)nc(-c2ccccc2)c1-c1ccccc1	4	37	3	27	90*	15
Cc1ccc(C)c(NC(=S)NNC(=O)c2csc(C(C)C)c2)c1	10	13	92*	-2	3	-20
COc1ccccc1N1CCN(C(=O)CSc2ncccc2-c2nc3ccccc3[nH]2)CC1	9	12	44	-1	50*	-16
CC(=O)Nc1ccc(NC(=O)CN(c2ccc(C(C)C)cc2)S(=O)(=O)c2ccccc2)cc1	16	5	-21	9	1	19
CN(C)CCCN(C(=O)COc1ccc(Cl)cc1)c1nc2c(F)cccc2s1	2	80*	-1	23	0	1
Cc1cc(C)nc(/N=C(\N)Nc2ccc(OCCC(C)C)cc2)n1	-2	42	-23	33*	/	-3
O=C1Nc2ccccc2/C1=C/c1cnc(-c2ccccc2)[nH]1	23	16	4	3	/	-14
CCN(CC)S(=O)(=O)c1ccc(N=NC2=C(O)CC(C)(C)CC2=O)cc1	-7	-1	-4	41	80*	-13
COc1ccc(OC)c(NC(=O)CC2SC(=Nc3ccc(F)cc3)N(CCC3=CCCCC3)C2=O)c1 (stereo not given)	8	37	5	13	55*	-5
COc1cccc(OCCCN2CCN(S(=O)(=O)c3ccc(NC(C)=O)cc3)CC2)c1	17	-3	?	7	68*	14
COc1ccc(-c2cc(-c3cccs3)c(C#N)c(SCC(=O)NCc3ccccc3OC)n2)cc1	-11	-8	-5	-9	91*	15
Cc1ccc(C(=O)OC(C)C(=O)Nc2ccc3c(c2)OCO3)c(O)c1 (stereo not given)	11	/	/	/	/	/
CCCC(=O)c1c[nH]c(C(=O)NCCc2ccccn2)c1	19	0	12	-4	-4	0
C=CCNC(=O)c1cc(Cl)ccc1[N+](=O)[O-]	8	-9	4	30	-4	-4
CN(Cc1ccccc1)C(=O)C1CCCN1S(=O)(=O)c1ccc(Cl)cc1 (stereo not given)	17	/	/	/	/	/
CCN1CCN(CCCNC(=O)c2cc3sccc3n2CC)CC1	1	-10	2	26	13	2
CC1CCCC(N2C(=O)NC(NC(=O)c3ccco3)(C(F)(F)F)C2=O)C1C (stereo not given)	-3	0	-6	-9	56*	24
COc1cc(/C=C(\C#N)C(=O)NC2CCCCC2C)ccc1OS(=O)(=O)c1ccc(C)cc1 (stereo not given)	19	46	-4	33	100*	-2
CS(=O)(=O)c1ccc(Oc2ccc(-c3nnco3)cc2)c([N+](=O)[O-])c1	14	4	19	-27	/	3
COc1ccccc1C(=O)Oc1cc(C)[nH]c(=O)c1[N+](=O)[O-]	2	-9	?	-4	-2	3
Cc1ccc(Nc2cc(C)c3ccc(O)cc3n2)cc1C	27	27	12	/	/	-2
Brc1ccccc1OCCCN1CCOCC1	25	15	24	-72	72*	0
CCN(CC)S(=O)(=O)c1cccc(-c2n[nH]c(=S)n2Cc2ccccc2)c1	32	-1	5	-7	100*	-5
Cc1ccc(S(=O)(=O)n2cc(-c3ccccc3)c(N)n2)cc1	19	-12	3	21	9	/
